Assay results from ChEMBL document CHEMBL1132155, “Endothelin antagonists: substituted mesitylcarboxamides with high potency and selectivity for ET(A) receptors” (J Med Chem, 1999).
Converted amounts (≈) assume the structure as drawn.

Experiments:
[1] = target: Endothelin receptor, ET-A/ET-B (Homo sapiens) (UniProt P24530+P25101); experiment: Compound was evaluated for the selectivity of ET-A receptors (ET-B IC50/ ET-A IC50); format: protein assay
[2] = target: T1, Endothelin-1 receptor (Homo sapiens) (UniProt P25101); experiment: Competitive binding to Endothelin A receptor by displacement of [125I]ET1 (Relative IC50 was calculated as IC50 of compound/IC50 of TBC11251)
T1 sequence (whole entry): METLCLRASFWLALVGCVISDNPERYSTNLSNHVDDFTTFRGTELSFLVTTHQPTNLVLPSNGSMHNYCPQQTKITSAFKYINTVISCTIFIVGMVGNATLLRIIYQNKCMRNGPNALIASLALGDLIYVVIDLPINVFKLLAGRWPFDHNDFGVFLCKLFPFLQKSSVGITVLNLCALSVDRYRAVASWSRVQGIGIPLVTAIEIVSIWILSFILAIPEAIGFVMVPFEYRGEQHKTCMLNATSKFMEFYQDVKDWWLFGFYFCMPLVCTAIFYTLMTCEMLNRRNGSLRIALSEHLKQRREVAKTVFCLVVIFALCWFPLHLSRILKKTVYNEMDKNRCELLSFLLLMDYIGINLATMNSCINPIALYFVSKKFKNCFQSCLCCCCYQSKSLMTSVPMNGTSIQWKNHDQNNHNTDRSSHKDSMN

[3] = Compound was evaluated for the biological half-life when administered orally in Acute Pulmonary Hypertension Rat Model; format: ADME, organism-based; conditions: in vivo, po
Summary of the method: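 Adult Harlan Sprague–Dawley rats received 50 mg/kg by gavage in 0.5% high-viscosity carboxymethyl cellulose (5 mL/kg). Serial 200 μL tail-vein blood samples were taken at selected times into heparin-coated tubes. Red cells were removed by centrifugation and plasma stored at −80 °C. Plasma proteins were precipitated with acetonitrile before HPLC analysis; serum half-life was derived from these samples.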

[4] = tested on: Rattus norvegicus; experiment: Compound was evaluated for the effective oral dose in Acute Pulmonary Hypertension Rat Model after administering 2 hours prior to experiment; format: functional
Summary of the method: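 Rat model of acute hypoxia-induced pulmonary hypertension. Compound given orally 2 h before hypoxia. Reported value is the lowest tested dose giving 90–100% inhibition of mean pulmonary arterial pressure; mean systemic arterial pressure and heart rate were also monitored. Some entries give % inhibition at 5 mg/kg.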

[5] = Compound was evaluated for the aqueous solubility (AS) in mg/mL (Measured in 0.2 M phosphate buffer of pH 7.4); format: physicochemical; conditions: read-out: AS
Summary of the method: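 Solubility measured in 0.2 M phosphate buffer, pH 7.4. Where a preformed sodium salt was used, it was measured in saline (9 mg/mL).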

Chain of Endothelin receptor, ET-A/ET-B (Homo sapiens) (P24530 whole entry, looked up, one chain of several): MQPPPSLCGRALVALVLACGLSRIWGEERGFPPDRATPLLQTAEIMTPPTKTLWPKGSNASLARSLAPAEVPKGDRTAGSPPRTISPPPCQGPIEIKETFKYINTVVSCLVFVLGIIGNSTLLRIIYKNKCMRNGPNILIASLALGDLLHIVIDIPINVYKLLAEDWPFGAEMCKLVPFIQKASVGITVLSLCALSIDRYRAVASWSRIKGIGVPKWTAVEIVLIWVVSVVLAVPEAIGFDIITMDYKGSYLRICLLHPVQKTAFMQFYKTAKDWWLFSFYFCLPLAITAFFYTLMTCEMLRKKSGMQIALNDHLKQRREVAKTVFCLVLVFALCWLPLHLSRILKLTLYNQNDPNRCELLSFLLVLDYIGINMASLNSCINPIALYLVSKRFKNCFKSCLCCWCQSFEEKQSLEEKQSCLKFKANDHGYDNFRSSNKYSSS

SMILES	Selectivity [1]	Relative ET-A IC50 [2]	half-life [3]	Effective dose [4]	solubility [5]
CCOC(=O)N(C(=O)c1sccc1S(=O)(=O)Nc1onc(C)c1Cl)c1c(C)cc(C)c(O)c1C	1530	5.56	–	–	–
Cc1cc(C)c(CNC(=O)c2sccc2S(=O)(=O)Nc2onc(C)c2Cl)c(C)c1CC#N	95	56.4	–	–	–
Cc1cc2c(cc1C(CC(=O)O)C(=O)c1sccc1S(=O)(=O)Nc1onc(C)c1Cl)OCO2 (configuration not stated)	–	5.36	–	–	–
Cc1cc(C)c(OS(=O)(=O)N(C)C)c(C)c1NC(=O)c1sccc1S(=O)(=O)Nc1onc(C)c1Cl	1630	2.3	–	–	–
CC(=O)OCc1c(C)cc(C)c(NC(=O)c2sccc2S(=O)(=O)Nc2noc(C)c2Cl)c1C	38400	0.03	–	–	–
Cc1noc(NS(=O)(=O)c2ccsc2C(=O)Nc2c(C)c(C)c(C)c(C)c2C)c1Cl	1080	1.97	–	–	–
Cc1nc(C)c(NC(=O)c2sccc2S(=O)(=O)Nc2onc(C)c2Cl)c(C)n1	9160	0.25	–	–	–
CC(=O)OCc1c(C)cc(C)c(NC(=O)c2sccc2S(=O)(=O)Nc2onc(C)c2Cl)c1C	850000	0.06	0.5 h	5 mg/kg	–
Cc1cc(C)c(NC(=O)c2sccc2S(=O)(=O)Nc2onc(C)c2Cl)c(C)c1C#N	37700	0.1	1.8 h	–	37 mg/mL (≈ 79.6 mM)
Cc1cc(C)c(NC(=O)c2sccc2S(=O)(=O)Nc2noc(C)c2Cl)c(C)c1CO	3500	0.06	–	–	–
Cc1cc(C)c(CC(=O)c2sccc2S(=O)(=O)Nc2onc(C)c2Cl)c(C)c1	9390	0.24	–	–	–
Cc1cc2c(cc1CC(=O)c1sccc1S(=O)(=O)Nc1onc(C)c1Cl)OCO2 [SITAXENTAN]	3210	1	4.1 h	5 mg/kg	< 10 mg/mL
Cc1cc(C)c(C(=O)O)c(C)c1NC(=O)c1sccc1S(=O)(=O)Nc1onc(C)c1Cl	–	0.79	–	–	–
CC(=O)OCc1c(C)cc(C)c(NC(=O)c2sccc2S(=O)(=O)Nc2onc(C)c2C)c1C	160000	0.06	–	–	–
Cc1cc(C)c(NC(=O)c2sccc2S(=O)(=O)Nc2onc(C)c2Cl)c(C)c1COC(=S)N(C)C	16200	0.21	–	–	–
COCCOCCOCC(=O)Oc1c(C)cc(C)c(NC(=O)c2sccc2S(=O)(=O)Nc2onc(C)c2Cl)c1C	–	0.5	–	–	–
Cc1cc2c(cc1C(C)C(=O)c1sccc1S(=O)(=O)Nc1onc(C)c1Cl)OCO2 (configuration not stated)	–	5.63	–	–	–
Cc1cc(C)c(OC(=S)N(C)C)c(C)c1NC(=O)c1sccc1S(=O)(=O)Nc1onc(C)c1Cl	22600	0.09	–	–	–
Cc1noc(NS(=O)(=O)c2ccsc2C(=O)Nc2c(C)c(CC#N)c(C)c(CC#N)c2C)c1Cl	3	3110	–	–	–
Cc1cc(C)c(NC(=O)c2sccc2S(=O)(=O)Nc2onc(C)c2Cl)c(C)c1CN(C)C	–	0.88	–	–	–
Cc1cc(C)c(NC(=O)c2sccc2S(=O)(=O)Nc2onc(C)c2C)c(C)c1CC#N	14600	0.1	1.8 h	–	< 10 mg/mL
COc1c(C)cc(C)c(NC(=O)c2sccc2S(=O)(=O)Nc2onc(C)c2Cl)c1C	56400	0.06	1.8 h	–	< 10 mg/mL

SMILES	Selectivity [1]	Relative ET-A IC50 [2]	half-life [3]	Effective dose [4]	solubility [5]
COC(=O)c1cc(C)cc(C)c1NC(=O)c1sccc1S(=O)(=O)Nc1onc(C)c1Cl	36200	0.16	–	–	–
Cc1cc(C)c(N2CCCC2)c(C)c1NC(=O)c1sccc1S(=O)(=O)Nc1onc(C)c1Cl	–	0.15	–	–	–
CC(=O)Oc1c(C)cc(C)c(NC(=O)c2sccc2S(=O)(=O)Nc2onc(C)c2Cl)c1C	6970	0.11	–	–	–
Cc1cc(C)c(NC(=O)c2sccc2S(=O)(=O)Nc2onc(C)c2Cl)c(C)c1CC#N	32900	0.08	2.3 h	5 mg/kg	< 10 mg/mL
Cc1cc(C)c(NC(=O)c2sccc2S(=O)(=O)Nc2onc(C)c2C)c(C)c1CO	30400	0.07	–	–	–
Cc1cc(C)c(NC(=O)c2sccc2S(=O)(=O)Nc2onc(C)c2Cl)c(C)c1	7050	0.1	2.5 h	–	23 mg/mL (≈ 52.3 mM)
Cc1cc(C)c(NC(=O)c2sccc2S(=O)(=O)Nc2onc(C)c2Cl)c(C)c1CO	111000	0.04	1.4 h	15 mg/kg	65 mg/mL (≈ 138 mM)
COC(=O)Cc1c(C)cc(C)c(NC(=O)c2sccc2S(=O)(=O)Nc2onc(C)c2Cl)c1C	114000	0.07	–	–	–
Cc1cc(C)c(S(N)(=O)=O)c(C)c1NC(=O)c1sccc1S(=O)(=O)Nc1onc(C)c1Cl	27800	0.06	1.5 h	5 mg/kg	30 mg/mL (≈ 57.8 mM)
Cc1cc(C)c(OCC(=O)O)c(C)c1NC(=O)c1sccc1S(=O)(=O)Nc1onc(C)c1Cl	23000	0.05	–	–	–
Cc1cc(C)c(NC(=O)c2sccc2S(=O)(=O)Nc2noc(C)c2Cl)c(C)c1CC#N	8550	0.06	3.1 h	–	70 mg/mL (≈ 146 mM)
COc1c(C)cc(C)c(CC(=O)c2sccc2S(=O)(=O)Nc2onc(C)c2Cl)c1C	7640	0.13	3.86 h	–	–
Cc1cc(C)c(NC(=O)c2sccc2S(=O)(=O)Nc2onc(C)c2Cl)c(C)c1CC(=O)O	59900	0.12	–	–	–
COc1cc(C#N)c(NC(=O)c2sccc2S(=O)(=O)Nc2onc(C)c2Cl)c(OC)c1OC	29200	0.01	< 1 h	–	43 mg/mL (≈ 83.8 mM)
Cc1cc(C)c(N(C)C)c(C)c1NC(=O)c1sccc1S(=O)(=O)Nc1onc(C)c1Cl	36600	0.07	1 h	–	50 mg/mL (≈ 104 mM)
Cc1cc(C)c(NS(C)(=O)=O)c(C)c1NC(=O)c1sccc1S(=O)(=O)Nc1onc(C)c1Cl	41700	0.11	2.1 h	–	< 10 mg/mL
Cc1cc(C)c(OCC2CC2)c(C)c1NC(=O)c1sccc1S(=O)(=O)Nc1onc(C)c1Cl	59400	0.07	–	–	–
COC(=O)c1c(C)cc(C)c(NC(=O)c2sccc2S(=O)(=O)Nc2onc(C)c2Cl)c1C	41900	0.21	–	–	–
Cc1cc2c(cc1C(CCBr)C(=O)c1sccc1S(=O)(=O)Nc1onc(C)c1Cl)OCO2 (configuration not stated)	59	38.4	–	–	–
Cc1cc(C)c(CC(=O)c2sccc2S(=O)(=O)Nc2onc(C)c2Cl)c(C)c1O	10800	0.08	3.9 h	–	–
Cc1cc(C)c(CNC(=O)c2sccc2S(=O)(=O)Nc2onc(C)c2Cl)c(C)c1	0.004	1.15e+06	–	–	–
